Published values of several laboratories.
Lines come from different studies, so protocols differ.
Target: Mitogen-activated protein kinase 3 (MAPK3, Homo sapiens, UniProt P27361)

O=C1NC(=O)c2cc(Nc3ccc(F)cc3)c(Nc3ccc(F)cc3)cc21  remaining signal (cell-free assay; 0.5 µM): 86.1%
Nc1nc(NC2CCCCC2)sc1C(=O)c1ccccc1  remaining activity (enzyme activity; inhibitor; 10 µM): 20%
COc1cc(Nc2cnc(C#N)c(O[C@H](C)CN(C)C)n2)ncc1-c1cnn(C)c1  remaining activity (enzyme activity; inhibitor; radiometric; 10 µM): 71%
CCN1CCN(Cc2ccc(NC(=O)c3ccc(C)c(Oc4ccnc5[nH]ccc45)c3)cc2C(F)(F)F)CC1  inhibition (target engagement in cells; inhibitor; chemoproteomics; A-375; 5 µM): -51.2%
COc1ccc2c(c1)O[C@H](c1ccc(OC)c(OC)c1)C[C@@H]2NC(=O)C1(c2ccc3c(c2)OC(F)(F)O3)CC1  remaining binding (cell-free assay; competition with immobilised ligand; 1 µM): 100%
COc1cc(Nc2c(C#N)cnc3cc(OCCCN4CCN(C)CC4)c(OC)cc23)c(Cl)cc1Cl  remaining signal (cell-free assay; 0.5 µM): 98.9%
Cc1nc(N2CC[C@@H](O)C2)ncc1-c1cc(C(F)(F)F)cc2[nH]ncc12  remaining binding (binding; competition with immobilised ligand; 1 µM): 100%
Cn1c2c(Cl)c(Cl)ccc2c2cn[nH]c(=O)c21  ΔTm (thermal stability; DSF; 10 µM): 0.1 °C
Oc1cccc(-c2nc(N3CCOCC3)c3oc4ncccc4c3n2)c1  remaining activity (enzyme activity; inhibitor; 10 µM): 112%
CCCS(=O)(=O)Nc1ccc(F)c(C(=O)c2c[nH]c3ncc(-c4ccc(Cl)cc4)cc23)c1F  inhibition (enzyme activity; inhibitor; 1 µM): < 20%
CC/C(=N\NC(=O)NCc1cccc(O)c1)c1ccc(O)c(C)c1O  inhibition (enzyme activity; inhibitor; 0.1 µM): -2.7%
O=C(N[C@H]1CCCCC/C=C\C2C[C@@]2(C(=O)O)NC(=O)[C@@H]2C[C@@H](Oc3ccncc3)CN2C1=O)OC1CCCC1 (stereo partly shown)  remaining binding (binding; competition with immobilised ligand; 1 µM): 69%
O=C(Nc1cnn(-c2csc(C(=O)NC3COC3)c2)c1)Nc1ccccc1Cl  remaining activity (enzyme activity; inhibitor; 5 µM): 92.8%
Cn1c2c(Cl)c(Cl)ccc2c2cc[nH]c(=O)c21  ΔTm (thermal stability; DSF; 10 µM): -0.4 °C
CCN1CCN(Cc2ccc(NC(=O)c3ccc(C)c(/C=C/c4cnc5[nH]ccc5c4OC)c3)cc2C(F)(F)F)CC1  inhibition (target engagement in cells; inhibitor; chemoproteomics; A-375; 5 µM): -26.3%
O=C(Nc1cccnn1)N1CCC(=Cc2cccc(Oc3ccc(C(F)(F)F)cn3)c2)CC1  remaining binding (cell-free assay; competition with immobilised ligand; 1 µM): 100%
c1nc2c(Nc3ccc4c(c3)OCCO4)nc(Nc3ccc4c(c3)OCCO4)nc2[nH]1  activity vs control (enzyme activity; inhibitor; 10 µM): 94%
CCC(=O)N[C@@H]1CC[C@H](C(=O)N(C)c2ccc(-c3nc4ccccc4o3)cc2)C1  remaining binding (cell-free assay; competition with immobilised ligand; 1 µM): 100%
CC1(C)NC(=O)c2[nH]c3c(Cl)c(Cl)ccc3c2C1C#N (stereo not shown)  ΔTm (thermal stability; DSF; 10 µM): 0.2 °C
CC(C)(C)c1nc2c(s1)c1nc(N)ncc1c1ccc(NS(=O)(=O)c3c(F)cccc3F)c(F)c12  remaining activity (enzyme activity; inhibitor; radiometric; 1 µM): 84%
Nc1ncnc2occ(-c3ccc(NC(=O)Nc4cc(C(F)(F)F)ccc4F)cc3)c12  remaining signal (cell-free assay; inhibitor; 20 µM): 100%
Cc1ccc(C(=O)Nc2ccc(CN3CCN(C)CC3)c(C(F)(F)F)c2)cc1C#Cc1cnc2cccnn12  remaining activity (enzyme activity; inhibitor; 23.5 nM): 100%
CCN1CCC2(CC1)NC(=O)c1c(c3ccc(Cl)c(Cl)c3n1C)C2C#N (racemic)  ΔTm (thermal stability; DSF; 10 µM): 0 °C
COc1cc2ncnc(Nc3ccc(Oc4ccccc4)cc3C)c2cc1OC  inhibition (enzyme activity; inhibitor; 1 µM): 5%
N#CC(c1ccnc(NCCc2cccnc2)n1)c1nc2ccccc2s1 (stereo not shown)  remaining activity (enzyme activity; inhibitor; 0.5 µM): 99.4%
FC(F)(F)Oc1cccc(-c2cnc3ccc(-c4ccncc4)nn23)c1  activity vs control (enzyme activity; inhibitor; radiometric; 5 µM): 82%
Cn1c2c(c3ccc(Cl)c(Cl)c31)C(C#N)C(C)(C)NC2=O (stereo not shown)  ΔTm (thermal stability; DSF; 10 µM): 0.1 °C
COc1cc(/C=C/C(=O)CC(=O)/C=C/c2ccc(O)c(OC)c2)ccc1O  activity vs control (enzyme activity; inhibitor; 1 µM): 94%
Cc1cc(NC(=O)c2cccc(S(F)(F)(F)(F)F)c2)cc(-n2ccn3nc(-c4cccnc4)cc23)c1  remaining binding (cell-free assay; competition with immobilised ligand; 1 µM): 86.8%
N#CCCc1ccc2c(c1)-c1[nH]c3ccc([N+](=O)[O-])cc3c1CC(=O)N2  remaining signal (cell-free assay; 0.5 µM): 95.1%
Nc1cnc(N2CCc3cc(S(=O)(=O)Nc4c(F)cc(Cl)cc4F)cc(N4CCCC4=O)c32)nc1  remaining binding (cell-free assay; competition with immobilised ligand; 1 µM): 91%
O=C1Nc2ccc(Cl)cc2C1=Cc1cc(Cl)c(O)c(Cl)c1  remaining signal (cell-free assay; 0.5 µM): 88.2%
Cn1nc(C(=O)NCc2ccc(C(=O)O)cc2)cc1-c1ccc2[nH]ccc2c1  remaining binding (cell-free assay; competition with immobilised ligand; 0.1 µM): 94%
Cn1c2c(c3ccc(Cl)c(Cl)c31)C(C#N)C1(CCNCC1)NC2=O (racemic)  ΔTm (thermal stability; DSF; 10 µM): 0.5 °C
